Results pooled from the literature.
Target: Protein kinase C theta type (PRKCQ, Homo sapiens, UniProt Q04759)

Nc1ncc2c(n1)-c1c([nH]c3ccc(C#CC4CC4)cc13)CCCC2 — remaining binding (binding; competition with immobilised ligand; 1 µM): 98%
Cc1cnn2ncc(-c3ccnc(N(C)C)n3)c2c1 — remaining binding (binding; 1 µM): 99%
COc1cnc(Nc2cccc(S(N)(=O)=O)c2)nc1N1CCN(c2ccccc2)C(=O)C1 — remaining binding (binding; competition with immobilised ligand; 1 µM): 100%
CCOCCn1cc(C(=O)Nc2ccc(-n3nc(-c4cccnc4)cc3C(F)(F)F)cn2)ccc1=O — remaining binding (cell-free assay; competition with immobilised ligand; 1 µM): 73%
O=C(NCCCN1CCOCC1)c1ccc(Nc2nccc(-c3cc4ccccc4s3)n2)cc1 — remaining binding (binding; competition with immobilised ligand; 1 µM): 100%
CN(C)c1nccc(-c2cnc3ncccn23)n1 — remaining binding (binding; 1 µM): 75%
CN(C)CC#Cc1ccc(OCCCc2sc(N3CCc4cccc(C(=O)Nc5nc6ccccc6s5)c4C3)nc2C(=O)O)c(F)c1 — remaining binding (cell-free assay; competition with immobilised ligand; 1 µM): 92%
N[C@@H]1CCN(c2nccc(-c3cnn4ncccc34)n2)C1 — remaining binding (binding; 1 µM): 100%
c1cncc(-c2cccc(Nc3nccc(NC4CCCCC4)n3)c2)c1 — remaining binding (binding; competition with immobilised ligand; 10 µM): 8.3%
C[C@@H]1CN(c2cc(-c3nn(C)c4ccc(OC5(C)CC5)cc34)ncn2)C[C@H](C)O1 — remaining binding (cell-free assay; competition with immobilised ligand; 1 µM): 91%
O=C(c1ccc(Nc2nccc(-c3cc4ccccc4s3)n2)cc1)N1CCC(N2CCCC2)CC1 — remaining binding (binding; competition with immobilised ligand; 1 µM): 56%
COc1ncc2cc3ccccc3nc2c1C#N — remaining binding (cell-free assay; competition with immobilised ligand; 5 µM): 94%
Cc1cnc(Nc2ccc(C(=O)N3CCC(N4CCCC4)CC3)cc2)nc1-c1cc2ccccc2s1 — remaining binding (binding; competition with immobilised ligand; 1 µM): 27%
CS(=O)(=O)N1CCCC(NC(=O)[C@H](CCC2CCCCC2)NC(=O)c2ccc(CNC(=O)c3cnc4ccccn34)cc2)C1 (stereo partly shown) — remaining binding (cell-free assay; competition with immobilised ligand; 0.1 µM): 97%
CN(CCCC(F)(F)F)c1nccc(-c2cnn3ncccc23)n1 — remaining binding (binding; 1 µM): 100%
C=CC(=O)N1CCC(C(=O)NCC(=O)N2CCN(c3nc(-c4cnc(N)nc4C(F)F)nc(N4CCOCC4)n3)CC2)CC1 — remaining binding (binding; competition with immobilised ligand; 1 µM): 83%
O=C(Nc1ccc(Oc2ccc(F)cc2)cc1)N1CCc2ncccc2[C@H]1c1ccc(F)cc1 — remaining binding (cell-free assay; competition with immobilised ligand; 1 µM): 95%
CC1CCCN1c1nccc(-c2cnn3ncccc23)n1 (stereo not shown) — remaining binding (binding; 1 µM): 100%
Nc1c(C(=O)NCc2ccc(C(=O)NCCCC3CCCCC3)cc2)cnn1-c1ccccc1 — remaining binding (cell-free assay; competition with immobilised ligand; 0.1 µM): 100%
C[C@@H]1CCN(c2nccc(-c3cnn4ncccc34)n2)C1 — remaining binding (binding; 1 µM): 67%
CO[C@H]1CC[C@H](CNc2ccc(S(=O)(=O)NC(=O)c3ccc(N4CCN(CC5=C(c6ccc(Cl)cc6)CC(C)(C)CC5)CC4)cc3Oc3cnc4[nH]ccc4c3)cc2[N+](=O)[O-])CC1 — remaining binding (cell-free assay; competition with immobilised ligand; 1 µM): 89%
O=C(NCC1CCOCC1)c1n[nH]cc1NC(=O)c1c(F)cccc1F — remaining binding (binding; competition with immobilised ligand; 1 µM): 100%
